Assay outcomes as filed in PubChem BioAssay.
Cneo AK release – causes C. neoformans cell lysis | adenylate kinase release luminescence, 4 h; normalised: neutral wells 0, clomiphene wells 100 | lysis activity, % at 15 µM | actives 0.2% (n = 360,000) | AID 651654;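 active = mean lysis activity across replicates of at least 80%, whatever share of replicates individually reach that level; inactive = mean lysis activity below 80%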
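Material – log-phase Cryptococcus neoformans yeast cells · Input – 5 × 10^6 yeast cells/mL · Medium – fresh YPD growth medium · Doses – single compound concentration per well · Timing – static 4 h at 37 °C with compound, 1 h detection · Detection – adenylate kinase release luminescence · Read-out – signal increase indicating cell lysis · Control set – Clomiphene as positive lysis control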
MITF act – activators of MITF-driven TRPM1 promoter activity in SK-MEL-5 cells | activation, % at 12.5 µM | actives 0.75% (n = 300,000) | SK-MEL-5 TRPM1-promoter luciferase, 24 h; % of positive control, neutral wells = 0;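 active = mean activation of at least 80% with every replicate also reaching 80%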;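 also: 0% = neutral control wells and 100% = parthenolide positive control wells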
ERAP1 inh – ERAP1 (human) enzyme inhibition; Q9NZ08; recombinant ERAP1, Leu-AMC fluorescence, 60 min; inhibition, % at 10.7 µM; actives 0.15% (n = 340,000); AID 652197;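 active = mean replicate inhibition of at least 30%, or all replicates individually reaching that 30% level; inactive = mean below 30% and not every replicate reaching it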;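 also: 0% = neutral control wells and 100% = L-leucinethiol positive control wells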
Target sequence (Q9NZ08 whole entry, looked up): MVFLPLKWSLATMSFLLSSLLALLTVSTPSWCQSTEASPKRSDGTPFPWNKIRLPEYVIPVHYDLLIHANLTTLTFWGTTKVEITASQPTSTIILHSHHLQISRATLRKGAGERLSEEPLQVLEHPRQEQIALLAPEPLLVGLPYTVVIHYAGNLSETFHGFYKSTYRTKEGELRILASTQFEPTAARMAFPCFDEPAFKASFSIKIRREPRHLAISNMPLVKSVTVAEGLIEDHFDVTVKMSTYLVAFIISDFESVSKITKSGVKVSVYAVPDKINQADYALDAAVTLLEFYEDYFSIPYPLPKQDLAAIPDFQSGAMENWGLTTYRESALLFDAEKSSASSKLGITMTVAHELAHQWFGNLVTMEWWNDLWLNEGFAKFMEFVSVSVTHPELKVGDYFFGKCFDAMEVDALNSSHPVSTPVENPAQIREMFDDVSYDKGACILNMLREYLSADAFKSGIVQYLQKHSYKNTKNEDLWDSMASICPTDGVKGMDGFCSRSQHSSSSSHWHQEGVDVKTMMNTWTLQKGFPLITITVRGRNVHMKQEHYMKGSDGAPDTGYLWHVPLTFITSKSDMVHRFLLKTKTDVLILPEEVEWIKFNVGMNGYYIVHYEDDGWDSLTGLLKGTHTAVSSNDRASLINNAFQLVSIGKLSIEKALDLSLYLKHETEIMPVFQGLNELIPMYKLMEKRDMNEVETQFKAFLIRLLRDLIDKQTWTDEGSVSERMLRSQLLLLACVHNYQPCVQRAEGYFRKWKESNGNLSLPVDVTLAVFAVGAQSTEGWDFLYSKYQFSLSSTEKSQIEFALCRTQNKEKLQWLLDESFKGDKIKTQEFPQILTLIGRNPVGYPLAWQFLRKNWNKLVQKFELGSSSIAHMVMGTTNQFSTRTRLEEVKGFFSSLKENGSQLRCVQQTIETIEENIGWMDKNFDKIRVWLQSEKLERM
Wnt act – Wnt/beta-catenin pathway activation. actives 1.2% (n = 300,000). activation, % at 9.35 µM. AID 743398. Wnt/beta-catenin reporter cell assay, activator, plate reader; in the data active = activation above about 30%, passing the limit was not always enough;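 also: 0% = neutral control wells and 100% = positive control wells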
esBAF inh – inhibitors of esBAF chromatin remodeling in mouse ES cells; reporter increase, % at 12.5 µM; AID 602393; Bmi1-luciferase knock-in reporter, 24 h; 100% = twice the neutral-well signal; actives 2% (n = 350,000); in the data active = activation above about 40%;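 also: 0% = median of the plate's neutral control wells and 100% = double that signal; a rise in the Bmi1 reporter signal indicates esBAF inhibition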
HIV Env fusion – blocks HIV Env-driven cell-cell fusion; actives 1.1% (n = 360,000); inhibition, % at 12.3 µM; HeLa-JRFL Env/CEM21 cell fusion, luciferase;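 active = mean replicate inhibition score of at least 50 and every replicate individually at or above 50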;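 also: 0% = plate neutral controls and 100% = maraviroc near 300 nM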
Numbers without * were called inactive; i = inactive; ? = inconclusive; . = no result shown; [ ] = another dose, or the depositor's remark. A selection: hits, their analogues and other compounds. The true share with any hit is near 3.5%.

SMILES	Cneo AK release	MITF act	ERAP1 inh	Wnt act	esBAF inh	HIV Env fusion
CC(=O)Nc1ccccc1C(=O)C(=O)Nc1ccc(C)c(C)c1	-3	72	-1	.	33	-44
Nc1c(-c2ccc(Cl)cc2)cnn1-c1cccc(C(F)(F)F)c1	-1	80	.	13	68*	.
C[C@H]1CN([C@@H](C)CO)C(=O)Cc2cc(N(C)C)ccc2O[C@H]1CN(C)Cc1ccc(Cl)c(Cl)c1	.	.	.	.	-1	58*[16.7 µM]
O=C(NNC(=O)c1cccc2ccccc12)c1ccc2c(c1)OCO2	2	50	.	-2	54*	-31
COc1cccc(C(=O)NCc2ccc(-c3nc4ccccc4s3)cc2)c1	.	45	.	-1	52*	.
CC(C)NC(=O)N1C[C@H]2[C@@H](c3ccccc31)[C@@H](CO)N2Cc1ccc(Cl)cc1	-1	.	-1	.	2	.
CN1C(=O)c2cc(NC(=O)C3CCCC3)ccc2OC[C@H]2O[C@H](CC(=O)NCC3CC3)CC[C@H]21	1	.	-2	.	-3	18[16.7 µM]
N#Cc1sc2nccc(Nc3ccccc3)c2c1N	-1	.	.	-7	.	62*
O=C(CC1CC2CCC1C2)NC1CCCCCCC1 (stereo unspecified)	-5	29	-1	12	60*	19
CN(C)S(=O)(=O)c1cccc(NC(=O)CSc2nc3c(cc2C#N)C(=O)CC(C)(C)C3)c1	.	-67	-2	0	.	70*
Cc1ccccc1S(=O)(=O)N1CC(=O)N2[C@H](C1)[C@H](c1ccc(C#Cc3ccccc3)cc1)[C@@H]2CO	.	.	1	.	.	.
COc1ccc(N(C(=O)c2snc(C(N)=O)c2N)C(C(=O)NC2CCCC2)c2ccco2)cc1 (stereo unspecified)	-6	15	0	-2	5	9
COc1ccccc1NC(=O)NC(=O)c1ccccc1	0	.	3	47*	62*	-97
Cc1ccc2nc(/C=C/c3cccc(F)c3)ccc2c1	.	56	12	71*	.	-118
O=C(NC1CC1)c1cc2cc3ccccc3nc2s1	-5	71	-1	19	70*	-108
S=C1Nc2ccccc2CS1	1	.	-3	-7	.	7
CCCCCCCOC(=O)C[N+](C)(C)CCOC1CC2CCC1(C)C2(C)C (stereo unspecified)	.	-94	11	-7	.	75*
C=CCn1c(SCC(=O)Nc2ccc(F)cc2F)nc2c([nH]c3ccccc32)c1=O	1	-14	0	-2	.	13
COc1ccc(NC(=O)c2sccc2SCc2cccc(C(F)(F)F)c2)cc1	0	9	.	.	.	80*
C[C@@H]1CN([C@@H](C)CO)C(=O)c2cc(NC(=O)CCC(F)(F)F)ccc2O[C@@H](C)CCCCO[C@H]1CN(C)Cc1ccc(Cl)c(Cl)c1	46	.	-1	.	8	5[16.7 µM]
COCCNC(=O)C[C@@H]1C[C@H]2c3cc(N(C)C)ccc3O[C@H]2[C@@H](CO)O1	0	.	-2	.	-8	65*[16.7 µM]
COc1ccc(C(=O)Nc2nc3ccc(OC)cc3s2)cc1	-2	.	-1	12	35	-82
COc1ccc(S(=O)(=O)N(C)C[C@@H]2OCCCC[C@H](C)Oc3ccc(NS(=O)(=O)c4ccccc4)cc3C(=O)N([C@H](C)CO)C[C@H]2C)cc1	-1	.	0	.	5	-44[16.7 µM]
CC(=O)Nc1ccc(C(=O)COC(=O)c2c(C)noc2C)c(F)c1	-1	.	0	8	11	.
CN(C)C(=O)c1ccc(-c2ccc3c(c2)[C@H]2[C@H](CCN2C(=O)C2CCC2)[C@@H](CO)N3C)cc1	18	.	0	.	-7	.
SMILES	Cneo AK release	MITF act	ERAP1 inh	Wnt act	esBAF inh	HIV Env fusion
Cc1cc(/C=N/NC(N)=S)c(C)n1-c1ccc(Cl)c(Cl)c1	.	-29	11	4	.	-14
OC(c1ccc(F)cc1)c1nc(-c2cc3ccccc3o2)cs1 (stereo unspecified)	-4	.	-6	-1	70*	-73
O=C(/C=C/c1ccco1)NC(=S)Nc1cc(-c2nc3ccccc3s2)ccc1Cl	.	-9	3	50*	.	-23
Cc1noc(C(=O)Nc2ccc(F)c(Cl)c2)c1Cl	-16	25	1	7	49*	-15
COc1ccc(S(=O)(=O)NCCc2ccc(F)cc2)cc1	1	.	.	-2	-1	-36
COc1ccc(-c2ccc(-c3nnn(CC(C)=O)n3)cc2)cc1	0	50	.	.	22	-125
O=C1CCCCCN1Cc1nnc(SCc2nc3ccccc3s2)n1-c1ccccn1	-3	.	.	57*	?	-82
C[C@@H]1CCCCO[C@H](CN(C)Cc2ccc(C(F)(F)F)cc2)[C@@H](C)CN([C@@H](C)CO)C(=O)c2cc(NC(=O)Cc3ccccc3)ccc2O1	-1	.	.	.	-2	42[16.7 µM]
CCN(CC)CCC/C(=N\O)C(O)(c1ccccc1)c1ccccc1	.	6	-3	-1	.	1
O=C(Nc1ccc2c(c1)OCO2)C1CC(c2ccccc2O)=NO1 (stereo unspecified)	4	.	2	1	25	9
Cc1nc2ccccn2c1C(=O)N/N=C/c1ccc2c(c1)OCO2	-1	88*	.	0	.	-14
CS(=O)(=O)Nc1ccc2c(c1)[C@@H]1C[C@@H](CC(=O)NCCN3CCCCC3)O[C@@H](CO)[C@@H]1O2	5	.	-3	.	1	-5[16.7 µM]
CCCNC(=O)Nc1ccc2c(c1)C(=O)N(C)C[C@H](OC)[C@H](C)CN(Cc1cccnc1)[C@H](C)CO2	-4	.	3	.	-4	.
O=C(O)CCC(=O)N1N=C(c2ccc(Br)cc2)CC1c1ccc(Br)cc1 (stereo unspecified)	-1	-2	-13	-2	-10	8
CC(C)NC(=O)N(C)C[C@@H]1Oc2ncc(C#Cc3ccc(F)cc3)cc2C(=O)N([C@H](C)CO)C[C@@H]1C	53	.	0	.	5	-5[16.7 µM]
O=C(/C(=C/c1ccc(Cl)cc1)c1nc2ccccc2[nH]1)c1ccccc1	0	-86	.	84*	-69	i
CCCc1cc(C(=O)Nc2ccc(C)cc2)no1	-2	.	-4	56*	73*	-66
